MEKK2wt PB1 HTS: raises or lowers MEK5 binding to wildtype human MEKK2 PB1 domain. Q9Y2U5. bead flow cytometry, Alexa488-MEK5 binding to MEKK2 WT; actives lie on both sides. binding response (% of control), % at 10 µM. 290,000 compounds, 1.1% hits; in the data active means binding response below about 67% or above about 130%
UBC13 inh: blocks human UBC13 polyubiquitin chain formation. inhibition, % at 20 µM. AID 485273. TR-FRET. 330,000 compounds, 0.47% hits. P61088; in the data active means inhibition above about 45%, passing the limit was not always enough
DSG3 Ab inh: inhibitors of pemphigus antibody binding to human desmoglein-3; P32926; DSG3-coupled beads, scFv-anti-DSG3-GFP binding, flow cytometry; stronger effect = lower value; binding (percent of control), % at 10 µM; 310,000 compounds, 0.48% hits;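 active means binding more than 3 SD below its plate's average and above zero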
Target sequence (P32926 whole entry, looked up): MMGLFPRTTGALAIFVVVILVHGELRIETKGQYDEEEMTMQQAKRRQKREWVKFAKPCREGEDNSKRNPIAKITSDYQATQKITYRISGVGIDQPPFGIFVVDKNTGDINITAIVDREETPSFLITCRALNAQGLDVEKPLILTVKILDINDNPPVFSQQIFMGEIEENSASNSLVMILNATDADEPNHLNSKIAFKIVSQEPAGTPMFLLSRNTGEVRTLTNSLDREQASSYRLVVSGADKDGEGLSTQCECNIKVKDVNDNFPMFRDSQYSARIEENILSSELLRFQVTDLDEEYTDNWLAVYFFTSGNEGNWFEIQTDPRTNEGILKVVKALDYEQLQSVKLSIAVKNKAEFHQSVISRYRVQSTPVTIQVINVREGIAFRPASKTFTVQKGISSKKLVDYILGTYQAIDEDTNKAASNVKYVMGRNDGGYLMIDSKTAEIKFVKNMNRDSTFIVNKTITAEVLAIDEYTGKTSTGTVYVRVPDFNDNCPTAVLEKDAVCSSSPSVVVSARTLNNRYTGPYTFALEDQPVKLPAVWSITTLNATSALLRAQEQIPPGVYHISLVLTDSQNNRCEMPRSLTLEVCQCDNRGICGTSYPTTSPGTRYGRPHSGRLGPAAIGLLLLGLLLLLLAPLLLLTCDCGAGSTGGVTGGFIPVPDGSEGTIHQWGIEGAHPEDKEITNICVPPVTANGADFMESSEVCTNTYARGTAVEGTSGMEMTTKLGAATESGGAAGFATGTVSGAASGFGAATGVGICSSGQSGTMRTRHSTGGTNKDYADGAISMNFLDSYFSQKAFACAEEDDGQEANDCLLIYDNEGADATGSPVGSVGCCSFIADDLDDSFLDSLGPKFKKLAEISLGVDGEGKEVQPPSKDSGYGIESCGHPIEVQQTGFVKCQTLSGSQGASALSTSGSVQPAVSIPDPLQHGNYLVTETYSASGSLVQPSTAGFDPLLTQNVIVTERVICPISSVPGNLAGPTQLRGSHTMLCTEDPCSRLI
MEKK3 PB1 HTS: raises or lowers MEK5 binding to the human MEKK3 PB1 domain | Q99759 | bead-based flow cytometry, Alexa488-MEK5 binding to MEKK3; actives lie on both sides; 0 = blocked by unlabeled MEK5, 100 = vehicle | binding response (% of control), % at 10 µM | 290,000 compounds, 1.4% hits;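 active means binding response more than 3 SD above or below the average of its plate-row segment, actives on both sides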;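 further: Alexa488 bead fluorescence after subtracting the streptavidin-only scavenger bead signal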
MEKK2mut PB1 HTS: signal of MEK5 binding to mutant human MEKK2 PB1 domain; 290,000 compounds, 0.35% hits; bead flow cytometry, Alexa488-MEK5 binding to MEKK2 mutant; percent response, % at 10 µM; in the data active means percent response above about 24%, passing the limit was not always enough
Apaf-1 inh: human Apaf-1 inhibition. inhibition, % at 20 µM. reconstituted apoptosome caspase-3 activity, DEVD-Rh110 fluorescence. O14727. AID 489030. 330,000 compounds, 0.71% hits; active means inhibition of at least 40% at 20 µM;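 further: plate controls were DMSO wells for no effect and DEVD-CHO caspase inhibitor wells for full effect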
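Material: reconstituted apoptosome with Apaf-1, cytochrome c, caspase-9, procaspase-3, dATP. Technique: Rh110 fluorescence intensity. Buffer or medium: pH 7.5 Hepes buffer with CHAPS, BSA, DTT. Times: 30 min plus 50 min, RT.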
Apaf-1 inh conf2: confirmation of Apaf-1 inhibitors; reconstituted apoptosome, caspase-3 DEVD-Rh110 fluorescence; AID 504614; shares compounds with Apaf-1 inh; inhibition, % at 20 µM; 1,800 compounds, 25% hits;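 active means mean inhibition of at least 40% at 20 µM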;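 further: plate controls were DMSO wells for no effect and DEVD-CHO caspase inhibitor control wells for full effect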
Rh110 interf inh: Rh110 signal interference in Apaf-1 inhibitor counter-screen; shares compounds with Apaf-1 inh; Rh110 fluorescence interference, quenched caspase reaction; activation (fluorescence interference), % at 20 µM; 1,800 tested, under 10 active;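 active means signal rise of 40% or more at 20 µM, treated as a fluorescence artifact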
Apaf1 inh interf: counter-screen for Apaf-1 inhibitors: fluorescence interference, dose response. fluorescence interference counterscreen, Apaf-1 assay format. 460 tested, under 10 active. shares compounds with Apaf-1 inh. AID 588538. IC50, µM; call rule not given here
* marks the source's active call; other numbers are inactive results; / = not tested or not shown. Only some compounds are listed: those with a hit (about 3.2% of all), similar ones and a draw of the others.

SMILES | MEKK2wt PB1 HTS | UBC13 inh | DSG3 Ab inh | MEKK3 PB1 HTS | MEKK2mut PB1 HTS | Apaf-1 inh | Apaf-1 inh conf2 | Rh110 interf inh | others
COc1cc2ccccc2cc1C(=O)N(CCN(C)C)c1nc2c(F)cc(F)cc2s1 | 126.0 | 4.2 | 105.9 | 104.0 | 13.0 | 15.0 | / | /
CCOC(=O)Nc1cc(NC(=O)OCC)ncn1 | / | / | 120.7 | / | / | / | / | /
Cc1ccc2[nH]c(=O)c(C(c3nnnn3CC3CCCO3)N3CCc4ccccc4C3)cc2c1 (stereo unspecified) | 99.0 | 0.1 | / | 98.0 | -2.0 | 66.0* | 17.3 | 9.4
CCCCC1=CC2=C(c3ccco3)C(=O)C(C)(OC(=O)c3ccc(OC)cc3)C(=O)C2=CN1C1CC1 (stereo unspecified) | 121.0 | 15.1 | 101.5 | 113.0 | 1.0 | 40.1* | 13.8 | 1.9
O=C(Nc1ccccc1)Nc1ccc(O)c2ccccc12 | / | -8.8 | 103.3 | / | / | 44.0* | 28.3 | 1.8
Cc1c(C(=O)N(CCc2ccccc2)Cc2ccccc2)cccc1[N+](=O)[O-] | 104.0 | 12.2 | / | 100.0 | 5.0 | 41.3* | 37.0 | 7.2
Cc1ccc(N(CC(=O)NCc2ccccc2)C(=O)c2csnn2)c(C)c1 | 106.0 | 5.9 | 94.4 | 104.0 | 4.0 | 2.9 | / | /
CC(C)C(NC(=O)c1ccccc1)C(=O)N1CCN(C/C=C/c2ccccc2)CC1 (stereo unspecified) | / | 4.3 | 105.3 | / | / | 3.9 | / | /
CN(Cc1ccccc1)CC(O)COc1ccc(CNCCc2ccncc2)cc1 (stereo unspecified) | 115.0 | -1.7 | 93.0 | 100.0 | -3.0 | -13.4 | / | /
CC1OC(Nc2cccc3ccccc23)C(O)C(O)C1O (stereo unspecified) | 101.0 | -68.0 | 88.6 | 101.0 | 4.0 | 96.1* | 64.4* | 1.9 | Apaf1 inh interf=>100
O=C(COC(=O)C1=NN(c2ccccc2)C(=O)CC1)Nc1nc(-c2ccc(F)cc2)cs1 | / | 2.1 | 100.0 | / | / | -3.9 | / | /
O=C(Cn1ccc(=O)[nH]c1=O)Nc1ccc(O)c([N+](=O)[O-])c1 | / | / | 94.9 | / | / | / | / | /
CCN1C(=NCCc2ccc(Br)cc2)N[C@@H](c2ccccc2)[C@H](C(=O)OC)[C@H]1C | / | 31.2 | 107.4 | / | / | 45.2* | 11.6 | 2.5
CCCNC(=O)c1cc(S(=O)(=O)N2CCc3ccccc32)cn1C | 102.0 | 4.5 | 107.1 | 99.0 | 1.0 | 6.2 | / | /
COc1cccc(N=CNc2cccc(OC)c2)c1 | / | / | 88.9 | / | / | / | / | /
S=C(Nc1ccc(N2CCOCC2)cc1)Nc1ccc2nc(-c3ccco3)c(-c3ccco3)nc2c1 | / | 31.8 | 84.5 | / | / | 41.3* | 26.0 | 8.8
COC(C[C@H]1O[C@@H]1C(=O)[C@H](C)OCc1ccccc1)OC | 94.0 | 3.0 | 102.2 | 95.0 | -6.0 | 48.1* | 1.2 | 0.9
COc1ccc(-c2cc(=O)[nH][nH]2)cc1OC | 95.0 | -21.6 | 99.4 | 95.0 | 0.0 | 76.7* | 12.6 | -5.7
COc1ccccc1N(C(=O)c1snc(C(N)=O)c1N)C(C(=O)NCc1ccccc1)c1ccc(O)cc1 (stereo unspecified) | 96.0 | 7.2 | 104.0 | 101.0 | 2.0 | 18.6 | / | /
CC[C@]12c3[nH]c4ccc(OC)cc4c3CCN1C(=O)C(CC(=O)NC/C=C(\C)CCC=C(C)C)C[C@@H]2C(=O)N1CCN(C(=O)c2ccco2)CC1 (stereo partly specified) | / | / | 100.8 | / | / | 40.2* | 24.9 | 6.2
COc1ccc(/C=N/N=C/c2ccc(OC)c(OC)c2)cc1OC | 98.0 | -3.8 | 107.2 | 99.0 | -5.0 | 12.2 | / | /
CC1=NN(c2ccc(C(=O)O)cc2)C(=O)/C1=C\c1ccc(OC(=O)c2cccs2)cc1 | 95.0 | -55.3 | 100.8 | 97.0 | 1.0 | 75.3* | 12.8 | 2.8
O=c1cc(N/N=C/c2ccccc2)[nH]c(=O)[nH]1 | / | -33.2 | / | / | / | 68.2* | 43.1* | 7.6 | Apaf1 inh interf=>100
O=C(NCC(c1ccco1)N1CCCC1)c1cccc(S(=O)(=O)Nc2ccc(F)cc2)c1 (stereo unspecified) | / | -3.3 | 107.4 | / | / | 14.4 | / | /
Clc1ccccc1-c1nn2c(-c3ccncc3)nnc2s1 | 99.0 | 6.6 | 98.0 | 100.0 | 0.0 | 46.7* | 63.5* | 0.3 | Apaf1 inh interf=>100
SMILES | MEKK2wt PB1 HTS | UBC13 inh | DSG3 Ab inh | MEKK3 PB1 HTS | MEKK2mut PB1 HTS | Apaf-1 inh | Apaf-1 inh conf2 | Rh110 interf inh | others
O=C(O)CCCC(=O)N1N=C(c2c(-c3ccccc3)c3cc(Cl)ccc3[nH]c2=O)CC1c1cccs1 (stereo unspecified) | 103.0 | / | 104.0 | 98.0 | 1.0 | / | / | /
CC1=NN(c2ccccc2)C(=O)/C1=C\c1cc(C)n(-c2ccccc2)c1C | 120.0 | -28.7 | 98.6 | 106.0 | 15.0 | 28.5 | / | /
Cc1ccc(NC(=O)COC(=O)c2cc(=O)c3ccccc3o2)cc1F | / | 1.8 | 107.5 | / | / | 0.5 | / | /
COCCn1cnc2c(c1=O)c1nc3ccccc3nc1n2/N=C/c1ccc(OC)c(OC)c1 | 117.0 | 2.6 | / | 124.0 | 15.0 | 12.3 | / | /
COc1cc2[nH]c(=O)n(CCC(=O)N3CC=C(c4ccccc4)CC3)c(=O)c2cc1OC | 100.0 | -3.0 | 80.8 | 97.0 | -2.0 | 6.3 | / | /
O=c1c(-c2ccccc2)nnc2sc(COc3ccc(Br)cc3)nn12 | 98.0 | 6.2 | 94.1 | 99.0 | -2.0 | -2.9 | / | /
COc1ccc(OC)c(S(=O)(=O)Oc2ccc(N)c3ccccc23)c1 | / | -59.9 | 98.8 | / | / | 68.7* | 37.9 | 3.2
CCCCC[n+]1ccn(C2=C([O-])c3ccccc3C(=O)/C2=N\S(=O)(=O)c2ccc(Br)cc2)c1 | 96.0 | -114.8 | 104.4 | 94.0 | -5.0 | 61.0* | 43.2* | 4.5 | Apaf1 inh interf=>100
CCOC(=O)C1=C(CN2CCN(c3ccc(F)cc3)CC2)NC(=O)NC1c1cccs1 (stereo unspecified) | 101.0 | 0.3 | 105.1 | 99.0 | 3.0 | 41.2* | 22.7 | 13.9
CCCn1nc(C(=O)Nc2ccc(-n3cnnn3)cc2)c2ccccc2c1=O | / | 4.6 | 103.1 | / | / | 70.6* | 8.2 | 5.2
CCOc1ccc(CN(C)C(=O)[C@H](C)NC(=O)c2ccco2)cc1OC | 110.0 | -9.7 | 119.5 | 103.0 | 7.0 | 3.9 | / | /
CC(Nc1cccc2ccccc12)C(=O)N/N=C/c1ccccn1 (stereo unspecified) | 109.0 | -115.8 | 117.8 | 110.0 | 10.0 | 95.3* | 5.6 | 7.9
CC1CCN(CCCNC(=O)C2CCCN(c3ncnc4c3nc3n4CCCCC3)C2)CC1 (stereo unspecified) | 104.0 | 12.1 | 105.3 | 100.0 | 0.0 | 8.4 | / | /
COc1ccc(/C=C/C(=O)OCC(=O)NC2CCCCCC2)cc1 | / | / | 98.2 | / | / | / | / | /
CC1CCCN(CCCNC(=O)C2CCCN(c3ncnc4c3nc3n4CCCCC3)C2)C1 (stereo unspecified) | 110.0 | 24.1 | 105.2 | 99.0 | 0.0 | 7.2 | / | /
Cc1ccc(C(=O)OCC(=O)NCc2ccc(Cl)cc2)s1 | / | / | 96.8 | / | / | / | / | /
CC1=NN(c2ccccc2)C(=O)/C1=C\N(O)c1ccccc1 | 105.0 | -42.5 | 105.0 | 102.0 | 3.0 | 70.5* | 30.1 | 2.0
O=C(Cc1cccc2ccccc12)N/N=C/c1ccc(O)c([N+](=O)[O-])c1 | 102.0 | -25.5 | 103.4 | 107.0 | 2.0 | 3.6 | / | /
Cc1cccc(C)c1NC(=O)N1CCC(C(=O)c2ccc(F)cc2)CC1 | 101.0 | -1.2 | 108.5 | 101.0 | -3.0 | 0.6 | / | /
O=C1/C(=C/c2cccnc2)SC(=S)N1N1CCOCC1 | 101.0 | -8.5 | 106.6 | 99.0 | -1.0 | -20.6 | / | /

Screening results: PubChem BioAssay, several laboratories
